Source: ChEMBL document CHEMBL1156079, “Imidazoquines as antimalarial and antipneumocystis agents” (J Med Chem, 2009)
In brackets after ≈: the same amount, converted by molar mass.

Tests used:
A549 = assay: Cytotoxicity against human A549 cells after 72 hrs; assay type: cell-based; settings: A549, 72 h
Pneumocystis carinii [1] = assay: Antipneumocystis activity against Pneumocystis carinii assessed as reduction in parasite ATP content after 24 hrs by luciferin-luciferase assay; assay type: functional, organism-based
Summary of the method: (§1)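 P. carinii from immunosuppressed, intratracheally inoculated Long Evans and Brown Norway rats, 10⁸ nuclei/ml in supplemented RPMI 1640 with 20% calf serum, pH 7.5–8.0, 380 mOsm. Compounds added in DMSO (final <0.2% v/v). Incubated at 35 °C, 10% CO₂, with daily medium change; sampled at 24, 48 and 72 h. ATP measured by luciferin-luciferase as % of untreated control; triplicate wells across isolation batches, three readings each.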

Plasmodium berghei [2] = assay: Antiplasmodial activity against liver-stage GFP expressing Plasmodium berghei sporozoites infected in human HuH7 cells assessed as inhibition of parasite schizonts development after 48 hrs by FACS analysis; assay type: functional, organism-based; settings: for Activity: Huh-7; for IC50: Huh-7, Liver
Plasmodium berghei [3] = assay: Antiplasmodial activity against Plasmodium berghei ANKA infected in BALB/c mice (Mus musculus) assessed as parasite-transmission to Anopheles stephensi after feeding on infected mice (Mus musculus) at 10 umol/kg, intraperitoneally administered 4 days after infection measured 10 days after 2 hrs of mosquito feeding by transmission-blocking activity assay relative to control; assay type: functional
Summary of the method: (§2)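 Balb/C mice infected with P. berghei ANKA; after 4 days, once gametocytes were seen on Giemsa blood films, groups of six got one intraperitoneal dose (10 or 50 μmol/kg; PBS controls). At 2 h, anesthetized mice fed ca. 50 glucose-starved female An. stephensi for 2 h. Ten days later, 10 mosquitoes per cage dissected; midgut oocysts counted, giving % infected mosquitoes and mean oocysts per mosquito.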

Pneumocystis carinii [4] = assay: Antipneumocystis activity against Pneumocystis carinii assessed as reduction in parasite ATP content after 24 to 72 hrs by luciferin-luciferase assay; assay type: functional, organism-based; summary of the method: as §1
Pneumocystis carinii [5] = assay: Antipneumocystis activity against Pneumocystis carinii assessed as reduction in parasite ATP content after 48 hrs by luciferin-luciferase assay; assay type: functional, organism-based; summary of the method: as §1
[6] = Solubility in water; assay type: physicochemical
Plasmodium berghei [7] = assay: Antiplasmodial activity against Plasmodium berghei ANKA infected in BALB/c mice (Mus musculus) assessed as parasite-transmission to Anopheles stephensi after feeding on infected mice (Mus musculus) at 50 umol/kg, intraperitoneally administered 4 days after infection measured 10 days after 2 hrs of mosquito feeding by transmission-blocking activity assay relative to control; assay type: functional; summary of the method: as §2
Pneumocystis carinii [8] = assay: Antipneumocystis activity against Pneumocystis carinii assessed as reduction in parasite ATP content after 72 hrs by luciferin-luciferase assay; assay type: functional, organism-based; summary of the method: as §1
Homo sapiens = species: Homo sapiens; assay: Half life in human plasma by HPLC analysis
[9] = Chemical stability by HPLC analysis; assay type: physicochemical
Pneumocystis carinii [10] = assay: Antipneumocystis activity against Pneumocystis carinii assessed as reduction in parasite ATP content at < 0.2% v/v by luciferin-luciferase assay; assay type: functional, organism-based; settings: TDE = time-dependent effect
Plasmodium falciparum = assay: Antiplasmodial activity against chloroquine-resistant blood stage Plasmodium falciparum W2 after 48 hrs by FACS analysis; assay type: functional, organism-based; settings: W2, 48 h
[11] = Octanol/water partition coefficient, log P of the compound; assay type: physicochemical
[12] = Selectivity index, ratio of cytotoxicity against human A549 cells to IC50 for chloroquine-resistant blood-stage Plasmodium falciparum W2; assay type: toxicity, cell-based; settings: read-out: Selectivity Index

Structure (SMILES) | IC50 (A549) [µM] | IC50 (Pneumocystis carinii [1]) [µM] | Activity (Plasmodium berghei [2]) | IC50 (Plasmodium berghei [2]) [µM] | Activity (Plasmodium berghei [3]) [%] | Activity (Pneumocystis carinii [4]) | IC50 (Pneumocystis carinii [5]) [µM] | solubility ([6]; water) [µg/mL] | Activity (Plasmodium berghei [7]) [%] | IC50 (Pneumocystis carinii [8]) [µM] | half-life (Homo sapiens) [h] | Stability [9] | Activity (Pneumocystis carinii [10]) | IC50 (Plasmodium falciparum) [µM] | logP [11] | solubility ([6]; buffer) [µg/mL] | selectivity ratio [12]
CC[C@H](C)[C@@H](N)C(=O)N1CC(=O)N(CCCC(C)Nc2cc(OC)cc3cccnc23)C1(C)C (stereo partly specified) | 14.9 | 27.5 | Dose-dependent effect | 13 | 83.3 | Dose-dependent effect | 16 | 29.7 (≈ 63.2 µM) | 62.2 | 9.8 | > 72 | Stable | tde | 8.7 | 3.4 | – | –
COc1cc(NC(C)CCCN2C(=O)[C@@H](C)N(C(=O)CN)C2(C)C)c2ncccc2c1 (stereo partly specified) | > 100 | ≥ 50 | Dose-dependent effect | 21 | 62 | Dose-dependent effect | 75.4 | 110 (≈ 257 µM) | 37.5 | 52.2 | > 72 | Stable | tde | 5.5 | 2.57 | – | –
COc1cc(NC(C)CCCN2C(=O)CNC2(C)C)c2ncccc2c1 (stereo unspecified) | – | – | – | – | – | – | – | 40.5 (≈ 114 µM) | – | – | – | – | – | – | 3.07 | – | –
COc1cc(NC(C)CCCN)c2ncccc2c1 (stereo unspecified) [PRIMAQUINE] | > 100 | 18.1 | – | – | 40 | Dose-dependent effect | 8.5 | – | 2.9 | 3.5 | – | – | tde | – | 2.76 | 56.4 (≈ 217 µM) | –
COc1cc(NC(C)CCCN2C(=O)[C@@H](C)NC2(C)C)c2ncccc2c1 (stereo partly specified) | – | – | – | – | – | – | – | 29.8 (≈ 80.4 µM) | – | – | > 72 | – | – | – | 3.25 | – | –
COc1cc(NC(C)CCCN2C(=O)CN(C(=O)CN)C2(C)C)c2ncccc2c1 (stereo unspecified) | > 100 | 43.8 | Dose-dependent effect | 22 | 42.5 | Dose-dependent effect | 37.5 | 150 (≈ 363 µM) | 40.5 | 28.1 | > 72 | Stable | tde | 6.7 | 2.19 | – | –
COc1cc(N(C(C)=O)C(C)CCCN2C(=O)CN(C(C)=O)C2(C)C)c2ncccc2c1 (stereo unspecified) | > 100 | ≥ 50 | – | – | – | – | ≥ 50 | – | – | ≥ 50 | – | – | – | > 10 | – | – | –
COc1cc(NC(C)CCCN2C(=O)CN(C(=O)[C@H](N)Cc3ccccc3)C2(C)C)c2ncccc2c1 (stereo partly specified) | 9.1 | 24 | Dose-dependent effect | 21 | 43.8 | Dose-dependent effect | 18.5 | 5.4 (≈ 10.7 µM) | 40 | 10.1 | > 72 | Stable | tde | 9.9 | 3.6 | – | –
COc1cc(NC(C)CCCN2C(=O)CN(C(=O)[C@H](N)CC(C)C)C2(C)C)c2ncccc2c1 (stereo partly specified) | 21.2 | 31.1 | Dose-dependent effect | 24 | – | Dose-dependent effect | 17.9 | 26.6 (≈ 56.6 µM) | – | 10.9 | > 72 | Stable | tde | 6.3 | 3.36 | – | 3.5
COc1cc(NC(C)CCCN2C(=O)CN(C(=O)[C@H](N)CCSC)C2(C)C)c2ncccc2c1 (stereo partly specified) | 7.9 | 23.8 | Dose-dependent effect | 31 | 47.1 | Dose-dependent effect | 13.1 | 11.7 (≈ 24 µM) | 26.4 | 7 | > 72 | Stable | tde | 12.5 | 2.94 | – | –
COc1cc(NC(C)CCCN2C(=O)CN(C(=O)[C@H](N)C(C)C)C2(C)C)c2ncccc2c1 (stereo partly specified) | 5.5 | 54.3 | Dose-dependent effect | 17 | – | Dose-dependent effect | 20.2 | 46.5 (≈ 102 µM) | – | 13.6 | > 72 | Stable | tde | 7.9 | 2.93 | – | –
COc1cc(NC(C)CCCN2C(=O)CN(C(C)=O)C2(C)C)c2ncccc2c1 (stereo unspecified) | > 100 | ≥ 50 | – | – | – | – | 102 | – | – | 36.7 | – | – | – | > 10 | – | – | –
COc1cc(NC(C)CCCN2C(=O)CN(C(=O)[C@@H](C)N)C2(C)C)c2ncccc2c1 (stereo partly specified) | 7.8 | 39.6 | Dose-dependent effect | 10 | 67.9 | Dose-dependent effect | 18.7 | 120 (≈ 281 µM) | 40.1 | 8.4 | > 72 | Stable | tde | – | 2.49 | – | –
